Results: ChEMBL document CHEMBL3525906, “A comprehensive assessment of repaglinide metabolic pathways: impact of choice of in vitro system and relative enzyme contribution to in vitro clearance” (Drug Metab Dispos, 2012)

Assays:
[1] = Drug metabolism in human hepatocytes assessed as 3'-hydroxy repaglinide formation by LC-MS/MS method; type: ADME, cell-based, Hepatocyte
Cytochrome P450 3A5 = Cytochrome P450 3A5 (Homo sapiens, UniProt P20815); assay: Unbound intrinsic clearance in human recombinant CYP3A5 expressed in insect cells assessed as enzyme-mediated 3'-hydroxy repaglinide formation per nanomole of protein at 0.5 to 150 uM by LC-MS/MS method; type: ADME
Hepatocyte [2] = assay: Drug metabolism in human hepatocytes assessed as glucuronide formation measured per 10^6 cells at 0.5 to 150 uM by LC-MS/MS method; type: ADME, cell-based
Liver microsome [3] = assay: Drug metabolism in human liver microsomes assessed as 2-despiperidyl-2-amino repaglinide formation measured per mg of protein at 0.5 to 150 uM by LC-MS/MS method; type: ADME
[4] = Drug metabolism in human hepatic S9 fraction assessed as 2-despiperidyl-2-amino repaglinide formation measured per mg of protein at 0.5 to 150 uM by LC-MS/MS method; type: ADME, Liver; details: s9, 150 µM
Cytochrome P450 2C8 [5] = target: T1, Cytochrome P450 2C8 (Homo sapiens, UniProt P10632); assay: Fraction metabolism via CYP2C8 in human hepatocytes; type: ADME, cell-based, Hepatocyte
T1 sequence (P10632 whole entry): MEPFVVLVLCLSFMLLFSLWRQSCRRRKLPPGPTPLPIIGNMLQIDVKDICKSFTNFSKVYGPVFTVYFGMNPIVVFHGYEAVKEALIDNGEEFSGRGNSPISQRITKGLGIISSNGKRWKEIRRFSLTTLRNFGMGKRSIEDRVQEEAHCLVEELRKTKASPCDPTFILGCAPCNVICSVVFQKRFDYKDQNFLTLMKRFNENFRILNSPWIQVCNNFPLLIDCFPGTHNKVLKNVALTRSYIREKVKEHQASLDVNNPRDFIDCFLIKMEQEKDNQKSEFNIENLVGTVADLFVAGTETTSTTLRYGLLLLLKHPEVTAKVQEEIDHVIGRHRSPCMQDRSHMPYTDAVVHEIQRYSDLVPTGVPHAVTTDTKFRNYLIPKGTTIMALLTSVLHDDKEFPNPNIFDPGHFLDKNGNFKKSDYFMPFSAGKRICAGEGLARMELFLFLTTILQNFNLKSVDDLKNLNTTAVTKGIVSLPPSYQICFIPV

Cytochrome P450 3A4 = Cytochrome P450 3A4 (Homo sapiens, UniProt P08684); assay: Fraction metabolism via CYP3A4 in human hepatocytes; type: ADME, cell-based, Hepatocyte
[6] = Half life in type 2 diabetes patient; type: ADME, organism-based; details: human, in vivo
Homo sapiens [7] = organism: Homo sapiens; assay: Drug metabolism in human patient assessed as fold change in metabolite M2/M1 AUC ratio at 0.25 mg co-treated with montelukast relative to montelukast non-treated patient; type: ADME, organism-based; details: in vivo
Homo sapiens [8] = organism: Homo sapiens; assay: Drug metabolism in human patient assessed as fold change in metabolite M2/M4 AUC ratio at 0.25 mg co-treated with gemfibrozil on various time intervals relative to gemfibrozil non-treated patient; type: ADME, organism-based; details: in vivo
Homo sapiens [9] = organism: Homo sapiens; assay: Drug metabolism in human patient assessed as fold change in metabolite M2/M4 AUC ratio at 0.25 mg co-treated with atorvastatin relative to atorvastatin non-treated patient; type: ADME, organism-based; details: in vivo
Homo sapiens [10] = organism: Homo sapiens; assay: Drug metabolism in human patient assessed as fold change in metabolite M2/M4 AUC ratio at 0.25 mg co-treated with telithromycin relative to telithromycin non-treated patient; type: ADME, organism-based; details: in vivo
Homo sapiens [11] = organism: Homo sapiens; assay: Drug metabolism in human patient assessed as fold change in metabolite M2/M4 AUC ratio at 0.25 mg co-treated with montelukast relative to montelukast non-treated patient; type: ADME, organism-based; details: in vivo
Homo sapiens [12] = organism: Homo sapiens; assay: Ratio of AUC in human patient at 0.25 mg to AUC in human patient at 0.25 mg co-treated with gemfibrozil; type: ADME, organism-based; details: in vivo
Homo sapiens [13] = organism: Homo sapiens; assay: Ratio of AUC in human patient at 0.25 mg to AUC in human patient at 0.25 mg co-treated with itraconazole; type: ADME, organism-based; details: in vivo
Homo sapiens [14] = organism: Homo sapiens; assay: Ratio of AUC in human patient at 0.25 mg to AUC in human patient at 0.25 mg co-treated with atorvastatin; type: ADME, organism-based; details: in vivo
Homo sapiens [15] = organism: Homo sapiens; assay: Ratio of AUC in variable SLCO1B1 genotype human patient at 0.25 mg to AUC in variable SLCO1B1 genotype human patient at 0.25 mg co-treated with gemfibrozil; type: ADME, organism-based; details: in vivo
Homo sapiens [16] = organism: Homo sapiens; assay: Ratio of AUC in variable OATP1B1 genotype human patient at 0.25 mg to AUC in ariable OATP1B1 genotype human patient at 0.25 mg co-treated with gemfibrozil on various time intervals; type: ADME, organism-based; details: in vivo
Homo sapiens [17] = organism: Homo sapiens; assay: Drug metabolism in human patient assessed as fold change in metabolite M2/M1 AUC ratio at 0.25 mg co-treated with gemfibrozil on various time intervals relative to gemfibrozil non-treated patient; type: ADME, organism-based; details: in vivo
Liver microsome [18] = assay: Drug metabolism in human liver microsomes assessed as 2-despiperidyl-2-amino repaglinide formation by LC-MS/MS method; type: ADME
[19] = Drug metabolism in human hepatic S9 fraction assessed as 2-despiperidyl-2-amino repaglinide formation by LC-MS/MS method; type: ADME, Liver
Hepatocyte [20] = assay: Unbound intrinsic clearance in human hepatocytes assessed as 2-despiperidyl-2-amino repaglinide formation measured per 10^6 cells at 0.5 to 150 uM by LC-MS/MS method; type: ADME, cell-based
Liver microsome [21] = assay: Unbound intrinsic clearance in human liver microsomes assessed as 2-despiperidyl-2-amino repaglinide formation measured per mg of protein at 0.5 to 150 uM by LC-MS/MS method; type: ADME
Procedure, shortened: (§1)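 Pooled HLM, 0.3 mg/ml, in 0.1 M phosphate pH 7.4 with 10 mM MgCl2 and NADPH regenerating system. Repaglinide at 8 levels, 0.5-150 μM; 37°C, 10 min. Metabolites by LC-MS/MS against authentic standards; fu_inc 0.85. Duplicates on three occasions.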

Liver microsome [22] = assay: Drug metabolism in human liver microsomes assessed as glucuronide formation measured per mg of protein at 0.5 to 150 uM by LC-MS/MS method; type: ADME
Hepatocyte [23] = assay: Unbound intrinsic clearance in human hepatocytes assessed as glucuronide formation measured per 10^6 cells at 0.5 to 150 uM by LC-MS/MS method; type: ADME, cell-based
Cytochrome P450 2C8 [24] = target: T1, Cytochrome P450 2C8; assay: Unbound intrinsic clearance in human recombinant CYP2C8 expressed in insect cells assessed as enzyme-mediated 2-despiperidyl-2-amino repaglinide formation per nanomole of protein at 0.5 to 150 uM by LC-MS/MS method; type: ADME
Hepatocyte [25] = assay: Drug metabolism in human hepatocytes assessed as 2-despiperidyl-2-(5-carboxypentylamine) repaglinide formation measured per 10^6 cells at 0.5 to 150 uM by LC-MS/MS method; type: ADME, cell-based
[26] = Drug metabolism in human hepatocytes assessed as 2-despiperidyl-2-(5-carboxypentylamine) repaglinide formation by LC-MS/MS method; type: ADME, cell-based, Hepatocyte
Hepatocyte [27] = assay: Unbound intrinsic clearance in human hepatocytes assessed as 2-despiperidyl-2-(5-carboxypentylamine) repaglinide formation measured per 10^6 cells at 0.5 to 150 uM by LC-MS/MS method; type: ADME, cell-based
Liver microsome [28] = assay: Unbound intrinsic clearance in human liver microsomes assessed as 2-despiperidyl-2-(5-carboxypentylamine) repaglinide formation measured per mg of protein at 0.5 to 150 uM by LC-MS/MS method; type: ADME; procedure, shortened: as §1
Hepatocyte [29] = assay: Drug metabolism in human hepatocytes assessed as 3'-hydroxy repaglinide formation measured per 10^6 cells at 0.5 to 150 uM by LC-MS/MS method; type: ADME, cell-based

Cytochrome P450 3A4, sequence (P08684 whole entry): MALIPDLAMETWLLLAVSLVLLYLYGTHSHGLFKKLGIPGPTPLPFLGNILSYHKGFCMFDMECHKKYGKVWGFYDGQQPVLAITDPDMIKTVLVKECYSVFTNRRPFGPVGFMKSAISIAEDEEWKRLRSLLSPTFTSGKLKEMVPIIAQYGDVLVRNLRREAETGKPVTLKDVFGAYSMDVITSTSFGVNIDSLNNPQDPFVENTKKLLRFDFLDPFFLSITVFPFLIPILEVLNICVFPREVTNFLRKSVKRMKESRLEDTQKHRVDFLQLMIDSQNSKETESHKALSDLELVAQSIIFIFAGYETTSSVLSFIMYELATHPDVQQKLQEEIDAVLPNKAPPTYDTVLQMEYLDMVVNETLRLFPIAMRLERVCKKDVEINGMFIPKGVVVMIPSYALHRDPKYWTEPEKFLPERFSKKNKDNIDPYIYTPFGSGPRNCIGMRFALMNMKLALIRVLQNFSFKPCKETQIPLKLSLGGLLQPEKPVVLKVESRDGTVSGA
Cytochrome P450 3A5, sequence (P20815 whole entry): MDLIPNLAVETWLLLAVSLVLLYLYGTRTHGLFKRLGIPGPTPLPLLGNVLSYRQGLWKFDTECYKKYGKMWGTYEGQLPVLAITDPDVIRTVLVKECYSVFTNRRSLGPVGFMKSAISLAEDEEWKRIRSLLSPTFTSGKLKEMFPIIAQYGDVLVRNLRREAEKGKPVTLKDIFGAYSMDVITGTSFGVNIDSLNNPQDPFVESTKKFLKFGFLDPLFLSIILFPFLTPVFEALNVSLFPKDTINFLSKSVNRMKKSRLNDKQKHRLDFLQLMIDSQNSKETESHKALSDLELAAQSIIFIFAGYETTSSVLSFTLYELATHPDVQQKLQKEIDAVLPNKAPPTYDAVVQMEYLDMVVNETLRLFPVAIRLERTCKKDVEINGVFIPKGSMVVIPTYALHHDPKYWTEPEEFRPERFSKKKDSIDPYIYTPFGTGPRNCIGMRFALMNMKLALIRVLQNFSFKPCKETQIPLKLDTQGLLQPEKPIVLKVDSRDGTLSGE

CCOc1cc(CC(=O)N[C@@H](CC(C)C)c2ccccc2N2CCCCC2)ccc1C(=O)O [REPAGLINIDE]
Km [1]: 13 µM
CL free (Cytochrome P450 3A5): 0.19 µL/min/nmol
Vmax (Hepatocyte [2]): 5.7 pmol/min/10^6cells
Vmax (Liver microsome [3]): 170 pmol/min/mg
Vmax [4]: 24 pmol/min/mg
Fm (Cytochrome P450 2C8 [5]): 0.49
Fm (Cytochrome P450 3A4): 0.41
half-life [6]: 1 h
fold change (FC) (Homo sapiens [7]): 1.1
fold change (FC) (Homo sapiens [8]): 0.94
fold change (FC) (Homo sapiens [9]): 0.87
fold change (FC) (Homo sapiens [10]): 0.8
fold change (FC) (Homo sapiens [11]): 0.98
Ratio (Homo sapiens [12]): 8.1
Ratio (Homo sapiens [13]): 1.4
Ratio (Homo sapiens [14]): 1.2
Ratio (Homo sapiens [15]): 7.3
Ratio (Homo sapiens [16]): 1
fold change (FC) (Homo sapiens [17]): 0.39
Km (Liver microsome [18]): 47 µM
Km [19]: 58 µM
CL free (Hepatocyte [20]): 0.75 uL/min/10^6cells
CL free (Liver microsome [21]): 4.1 µL/min/mg
Vmax (Liver microsome [22]): 170 pmol/min/mg
CL free (Hepatocyte [23]): 0.13 uL/min/10^6cells
CL free (Cytochrome P450 2C8 [24]): 3.7 µL/min/nmol
Vmax (Hepatocyte [25]): 80 pmol/min/10^6cells
Km [26]: 28 µM
CL free (Hepatocyte [27]): 3.3 uL/min/10^6cells
CL free (Liver microsome [28]): 1.4 µL/min/mg
Vmax (Hepatocyte [29]): 28 pmol/min/10^6cells
